Like-named read-outs stand apart in the source and are kept apart here.
What was measured:
HK1 [1] = assay: MTS assay, HK1; assay type: cell-based, human; details: read-out: IC50 value
Procedure, shortened: (§1)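 Cell lines were seeded per well in 96-well plates: C666-1 at 30,000, HK1 at 10,000, NP69SV40T at 15,000 and NP460hTert at 15,000. After 2 h at 37°C in 5% CO2, test compound was added at 0.8-200 nM (rocaglates) or 0.15-20 µM (second compound). Vehicle was 0.1% DMSO final, or NaH2PO4. MTS was added after 1-3 days for 1-4 h, reading A490 minus A630. IC50 was fitted from % signal versus vehicle.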

NP69SV40T = assay: MTS assay, NP69SV40T; assay type: cell-based, human; details: read-out: IC50 value
Procedure, shortened: as §1

NP460hTert = assay: MTS assay, NP460hTert; assay type: cell-based, human; details: read-out: IC50 value
Procedure, shortened: as §1

HK1 [2] = assay: Flow cytometric analysis of cell cycle progression; assay type: cell-based, human
Procedure, shortened: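 HK1 cells were seeded at 1.0x10^5 cells/0.5 ml/well in 12-well plates. After 2 h, test compound was added at 5 nM, 10 nM or 1 µM, alone or combined. Exposure lasted 2-3 days. Adherent and floating cells were pelleted and stained in hypotonic buffer (propidium iodide, RNase A, sodium citrate, Triton X) on ice, in the dark, for 10 min. ≥10,000 events were acquired by flow cytometry, and DNA-content histograms were modelled for cycle phases.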

[3] = toxicity studies mostly in murine models; cited from earlier work
HK1 [4] = assay: FITC Annexin V/PI apoptosis assay; assay type: cell-based, human; details: 3 days post-treatment, 1 μM
Procedure, shortened: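 HK1 cells were seeded at 1.0x10^5 cells/0.5 ml/well in 12-well plates. After ~2 h, test compound was added at 5 nM, 10 nM or 1 µM, alone or combined, for 3 days. Adherent and floating cells were stained with FITC-Annexin V and PI in binding buffer for 15 min in the dark. Samples were diluted, kept on ice and analysed by flow cytometry, acquiring 10,000 events per sample.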

[5] = system: NPC cell lines or nasopharyngeal epithelial cells; assay: MTS assay, summary over cell lines; assay type: cell-based; details: Homo sapiens, read-out: IC50 values
Procedure, shortened: as §1

normal bone marrow cells = details: 1 µΜ, two days; cited from earlier work
[6] = advanced hematologic malignancy patients; phase I dose-escalation; cited from earlier work
C666-1 = assay: MTS assay, C666-1; assay type: cell-based, human
Procedure, shortened: as §1

[7] = silvestrol 5 nM, episilvestrol 10 nM or combination with 1 µM CX-5461

Compound `COC(=O)[C@H]1[C@@H](O)[C@@]2(O)c3c(OC)cc(O[C@@H]4O[C@@H]([C@H](O)CO)CO[C@H]4OC)cc3O[C@@]2(c2ccc(OC)cc2)[C@@H]1c1ccccc1` [Silvestrol, silvestrol] has an IC50 (HK1 [1]; Homo sapiens, HK-1, 24 h) of 132 nM, an IC50 (HK1 [1]; Homo sapiens, HK-1, 48 h) of 7 nM and an IC50 (NP69SV40T; Homo sapiens, 24 h) of 58 nM. For the same compound, the IC50 (NP69SV40T; Homo sapiens, 48 h) was 8 nM, the IC50 (NP460hTert; Homo sapiens, 24 h) was 9 nM and the IC50 (NP460hTert; Homo sapiens, 48 h) was 9 nM. The cell cycle arrest (HK1 [2]; [7]) was “arrested cells at G0/G1” and the tolerability [3] was “well tolerated”.

For `Cc1cnc(CNC(=O)c2c(=O)c3ccc(N4CCCN(C)CC4)nc3n3c2sc2ccccc23)cn1` [CX-5461, reference compound], the IC50 (HK1 [1]; Homo sapiens, HK-1, 24 h) was 2000 nM, the IC50 (HK1 [1]; Homo sapiens, HK-1, 48 h) was 1000 nM and the IC50 (NP69SV40T; Homo sapiens, 24 h) was 6000 nM. For the same compound, the IC50 (NP69SV40T; Homo sapiens, 48 h) was 1000 nM, the IC50 (NP460hTert; Homo sapiens, 24 h) was 500 nM and the IC50 (NP460hTert; Homo sapiens, 48 h) was 400 nM. The cell cycle arrest (HK1 [2]; 1 µM) was “arrested cells at S-phase and G2/M”, the “% apoptosis (percentage of total apoptosis)” value (HK1 [4]) was less than 20% and the IC50 [5] was 400 to 6000 nM. For the same compound, the cell death (normal bone marrow cells) was “minimal cell death” and the tolerability [6] was “well tolerated”.

With `COC(=O)[C@H]1[C@@H](O)[C@@]2(O)c3c(OC)cc(O[C@@H]4O[C@@H]([C@@H](O)CO)CO[C@H]4OC)cc3O[C@@]2(c2ccc(OC)cc2)[C@@H]1c1ccccc1` [Episilvestrol, episilvestrol] the IC50 (C666-1; read-out: IC50 value, 1 day post-treatment) was 56 nM, the IC50 (C666-1; read-out: IC50 value, 2 days post-treatment) was 18 nM and the IC50 (C666-1; read-out: IC50 value, 3 days post-treatment) was 10 nM. The IC50 (HK1 [1]; HK1, 1 day post-treatment) was 60 nM, the IC50 (HK1 [1]; HK1, 2 days post-treatment) was 13 nM and the IC50 (HK1 [1]; HK1, 3 days post-treatment) was 10 nM. For the same compound, the IC50 (NP69SV40T; NP69SV40T, 1 day post-treatment) was 68 nM, the IC50 (NP69SV40T; NP69SV40T, 2 days post-treatment) was 19 nM and the IC50 (NP69SV40T; NP69SV40T, 3 days post-treatment) was 10 nM. The IC50 (NP460hTert; NP460hTert, 1 day post-treatment) was 14 nM, the IC50 (NP460hTert; NP460hTert, 2 days post-treatment) was 20 nM and the IC50 (NP460hTert; NP460hTert, 3 days post-treatment) was 10 nM. The cell cycle arrest (HK1 [2]; [7]) was “arrested cells at G0/G1”.

From publication PMC12400138 (Molecular and Clinical Oncology, 2025)
